Laboratory results reported in ChEMBL document CHEMBL3244095, “Synthesis and antitumor activity of 5-azacytosine arabinoside” (J Med Chem, 1979).

How the values were obtained:
L1210 [1] = assay: Antitumor activity in mouse L1210 cells allografted in CDF1 mouse assessed as increase in life span at 6.25 mg/kg, ip administered as qd for 9 days relative to control; assay type: functional; conditions: 216 h, route intraperitoneal
In short: (§1)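 CDF1 mice inoculated ip with 10^5 L1210 leukemia cells on day 0; compounds in 0.9% saline given ip once daily days 1–9 (nine injections) across a dose-response range. Antitumor activity = mean increase in life span over untreated controls, expressed as % ILS; duplicate experiments, with drug-related deaths and weight loss monitored.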

L1210 [2] = assay: Antitumor activity in mouse L1210 cells allografted in CDF1 mouse assessed as increase in life span at 3.12 mg/kg, ip administered as qd for 9 days relative to control; assay type: functional; conditions: 216 h, route intraperitoneal; in short: as §1
L1210 [3] = assay: Antitumor activity in mouse L1210 cells allografted in CDF1 mouse assessed as increase in life span at 1.56 mg/kg, ip administered as qd for 9 days relative to control; assay type: functional; conditions: 216 h, route intraperitoneal; in short: as §1
L1210 [4] = assay: Antitumor activity in mouse L1210 cells allografted in CDF1 mouse assessed as increase in life span at 0.78 mg/kg, ip administered as qd for 9 days relative to control; assay type: functional; conditions: 216 h, route intraperitoneal; in short: as §1
Mus musculus [5] = assay: Toxicity in CDF1 mouse assessed as change in body weight at 12.5 mg/kg, ip measured on day 5 relative to control; assay type: organism-based; set-up: dose 12.5 mg/kg, route intraperitoneal; conditions: in vivo
In short: (§2)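 CDF1 mice were implanted ip with 10^5 L1210 leukemia cells on day 0. Drug in 0.9% saline was given ip once daily on days 1–9 (nine injections) in a dose-response design. Body weight was compared with untreated tumor-bearing controls. The work was done as duplicate experiments.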

Mus musculus [6] = assay: Toxicity in CDF1 mouse assessed as change in body weight at 6.25 mg/kg, ip measured on day 5 relative to control; assay type: organism-based; set-up: dose 6.25 mg/kg, route intraperitoneal; conditions: in vivo; in short: as §2
Mus musculus [7] = assay: Toxicity in CDF1 mouse assessed as change in body weight at 3.12 mg/kg, ip measured on day 5 relative to control; assay type: organism-based; set-up: dose 3.12 mg/kg, route intraperitoneal; conditions: in vivo; in short: as §2
Mus musculus [8] = assay: Toxicity in CDF1 mouse assessed as change in body weight at 1.56 mg/kg, ip measured on day 5 relative to control; assay type: organism-based; set-up: dose 1.56 mg/kg, route intraperitoneal; conditions: in vivo; in short: as §2
Mus musculus [9] = assay: Toxicity in CDF1 mouse assessed as change in body weight at 0.78 mg/kg, ip measured on day 5 relative to control; assay type: organism-based; set-up: dose 0.78 mg/kg, route intraperitoneal; conditions: in vivo; in short: as §2
[10] = Drug degradation in water solution at 25 degC after 5.5 hrs by reverse phase liquid chromatography; assay type: physicochemical; conditions: read-out: Drug degradation
In short: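 Parent held at 25 °C and sampled over time. Its disappearance was fitted to a first-order rate equation, and the fraction lost was taken at 5.5 h from that fit.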

L1210 [11] = assay: Antitumor activity in mouse L1210 cells allografted in CDF1 mouse assessed as increase in life span at 80 mg/kg, ip administered as qd for 9 days relative to control; assay type: functional; conditions: 216 h, route intraperitoneal; in short: as §1
L1210 [12] = assay: Antitumor activity in mouse L1210 cells allografted in CDF1 mouse assessed as increase in life span at 40 mg/kg, ip administered as qd for 9 days relative to control; assay type: functional; conditions: 216 h, route intraperitoneal; in short: as §1
L1210 [13] = assay: Antitumor activity in mouse L1210 cells allografted in CDF1 mouse assessed as increase in life span at 25 mg/kg, ip administered as qd for 9 days relative to control; assay type: functional; conditions: 216 h, route intraperitoneal; in short: as §1
L1210 [14] = assay: Antitumor activity in mouse L1210 cells allografted in CDF1 mouse assessed as increase in life span at 20 mg/kg, ip administered as qd for 9 days relative to control; assay type: functional; conditions: 216 h, route intraperitoneal; in short: as §1
L1210 [15] = assay: Antitumor activity in mouse L1210 cells allografted in CDF1 mouse assessed as increase in life span at 12.5 mg/kg, ip administered as qd for 9 days relative to control; assay type: functional; conditions: 216 h, route intraperitoneal; in short: as §1
L1210 [16] = assay: Antitumor activity in mouse L1210 cells allografted in CDF1 mouse assessed as increase in life span at 10 mg/kg, ip administered as qd for 9 days relative to control; assay type: functional; conditions: 216 h, route intraperitoneal; in short: as §1
L1210 [17] = assay: Antitumor activity in mouse L1210 cells allografted in CDF1 mouse assessed as increase in life span at 5 mg/kg, ip administered as qd for 9 days relative to control; assay type: functional; conditions: 216 h, route intraperitoneal; in short: as §1
Mus musculus [18] = assay: Toxicity in CDF1 mouse assessed as change in body weight at 200 mg/kg, ip measured on day 5 relative to control; assay type: organism-based; set-up: dose 200 mg/kg, route intraperitoneal; conditions: in vivo; in short: as §2
Mus musculus [19] = assay: Toxicity in CDF1 mouse assessed as change in body weight at 100 mg/kg, ip measured on day 5 relative to control; assay type: organism-based; set-up: dose 100 mg/kg, route intraperitoneal; conditions: in vivo; in short: as §2
Mus musculus [20] = assay: Toxicity in CDF1 mouse assessed as change in body weight at 80 mg/kg, ip measured on day 5 relative to control; assay type: organism-based; set-up: dose 80 mg/kg, route intraperitoneal; conditions: in vivo; in short: as §2
Mus musculus [21] = assay: Toxicity in CDF1 mouse assessed as change in body weight at 50 mg/kg, ip measured on day 5 relative to control; assay type: organism-based; set-up: dose 50 mg/kg, route intraperitoneal; conditions: in vivo; in short: as §2
Mus musculus [22] = assay: Toxicity in CDF1 mouse assessed as change in body weight at 40 mg/kg, ip measured on day 5 relative to control; assay type: organism-based; set-up: dose 40 mg/kg, route intraperitoneal; conditions: in vivo; in short: as §2
Mus musculus [23] = assay: Toxicity in CDF1 mouse assessed as change in body weight at 25 mg/kg, ip measured on day 5 relative to control; assay type: organism-based; set-up: dose 25 mg/kg, route intraperitoneal; conditions: in vivo; in short: as §2
Mus musculus [24] = assay: Toxicity in CDF1 mouse assessed as change in body weight at 20 mg/kg, ip measured on day 5 relative to control; assay type: organism-based; set-up: dose 20 mg/kg, route intraperitoneal; conditions: in vivo; in short: as §2
Mus musculus [25] = assay: Toxicity in CDF1 mouse assessed as change in body weight at 10 mg/kg, ip measured on day 5 relative to control; assay type: organism-based; set-up: dose 10 mg/kg, route intraperitoneal; conditions: in vivo; in short: as §2
Mus musculus [26] = assay: Toxicity in CDF1 mouse assessed as change in body weight at 5 mg/kg, ip measured on day 5 relative to control; assay type: organism-based; set-up: dose 5 mg/kg, route intraperitoneal; conditions: in vivo; in short: as §2
[27] = Half life of the compound; assay type: physicochemical
L1210 [28] = assay: Antitumor activity in mouse L1210 cells allografted in CDF1 mouse assessed as increase in life span at 200 mg/kg, ip administered as qd for 9 days relative to control; assay type: functional; conditions: 216 h, route intraperitoneal; in short: as §1
L1210 [29] = assay: Antitumor activity in mouse L1210 cells allografted in CDF1 mouse assessed as increase in life span at 100 mg/kg, ip administered as qd for 9 days relative to control; assay type: functional; conditions: 216 h, route intraperitoneal; in short: as §1
L1210 [30] = assay: Antitumor activity in mouse L1210 cells allografted in CDF1 mouse assessed as increase in life span at 50 mg/kg, ip administered as qd for 9 days relative to control; assay type: functional; conditions: 216 h, route intraperitoneal; in short: as §1
[31] = Drug degradation in water solution at 25 degC after 4 hrs by reverse phase liquid chromatography; assay type: physicochemical; conditions: read-out: Drug degradation
In short: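 Nucleoside in water solution held at 25 °C; the loss of parent compound over time was measured by LC analysis. Degradation was read at 4 h.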

## Nc1ncn([C@@H]2O[C@H](CO)[C@@H](O)[C@H]2O)c(=O)n1 [AZACITIDINE]
L1210 [1]
  ILS at 6.25 mg/kg: 1%
L1210 [2]
  ILS at 3.12 mg/kg: 33%
L1210 [3]
  ILS at 1.56 mg/kg: 66%
L1210 [4]
  ILS at 0.78 mg/kg: 26%
Mus musculus [5]
  Activity: Toxic
Mus musculus [6]
  Activity: -6.1 g
Mus musculus [7]
  Activity: -5.3 g
Mus musculus [8]
  Activity: -1.3 g
Mus musculus [9]
  Activity: -2 g
[10]
  degraded at 5.5 h: 15%

## Nc1ccn([C@@H]2O[C@H](CO)[C@@H](O)[C@@H]2O)c(=O)n1 [CYTARABINE]
L1210 [11]
  ILS at 80 mg/kg: 92%
L1210 [12]
  ILS at 40 mg/kg: 123%
L1210 [13]
  ILS at 25 mg/kg: 121%
L1210 [14]
  ILS at 20 mg/kg: 127%
L1210 [15]
  ILS at 12.5 mg/kg: 91%
L1210 [16]
  ILS at 10 mg/kg: 84%
L1210 [1]
  ILS at 6.25 mg/kg: 34%
L1210 [17]
  ILS at 5 mg/kg: 47%
L1210 [2]
  ILS at 3.12 mg/kg: 28%
Mus musculus [18]
  Activity: Non-toxic
Mus musculus [19]
  Activity: Non-toxic
Mus musculus [20]
  Activity: -1.8 g
Mus musculus [21]
  Activity: -1.8 g
Mus musculus [22]
  Activity: -1 g
Mus musculus [23]
  Activity: 0 g
Mus musculus [24]
  Activity: -0.3 g
Mus musculus [5]
  Activity: -0.4 g
Mus musculus [25]
  Activity: -0.2 g
Mus musculus [6]
  Activity: 0.3 g
Mus musculus [26]
  Activity: 0.4 g
Mus musculus [7]
  Activity: 0.3 g
[27]
  half-life: 34 h

## Nc1ncn([C@@H]2O[C@H](CO)[C@@H](O)[C@@H]2O)c(=O)n1 [FAZARABINE]
L1210 [28]
  ILS at 200 mg/kg: 19%
L1210 [29]
  ILS at 100 mg/kg: 80%
L1210 [30]
  ILS at 50 mg/kg: 92%
L1210 [13]
  ILS at 25 mg/kg: 58%
L1210 [15]
  ILS at 12.5 mg/kg: 58%
L1210 [1]
  ILS at 6.25 mg/kg: 41%
L1210 [2]
  ILS at 3.12 mg/kg: 28%
L1210 [3]
  ILS at 1.56 mg/kg: 66%
L1210 [4]
  ILS at 0.78 mg/kg: 39%
Mus musculus [18]
  Activity: -2.8 g
Mus musculus [19]
  Activity: -4 g
Mus musculus [21]
  Activity: -3.3 g
Mus musculus [23]
  Activity: -4 g
Mus musculus [5]
  Activity: -3.7 g
Mus musculus [6]
  Activity: -2.5 g
Mus musculus [7]
  Activity: -3.3 g
Mus musculus [8]
  Activity: -1.3 g
Mus musculus [9]
  Activity: -1.2 g
[31]
  degraded at 4 h: 15%
